Experimental data as given in ChEMBL document CHEMBL4184168, “Anticancer activities of emetine prodrugs that are proteolytically activated by the prostate specific antigen (PSA) and evaluation of in vivo toxicity of emetine derivatives” (Bioorg Med Chem, 2017).
Calls of active or inactive are those of the source. The calls are words filed in the database; no cut-off is given here. *1 amine or outer side, *2 acyl side, *3 side chain or, on linkers, in order; H or OH if unused. Where a SMILES comes first, the peptide text is derived from it. [ ]: non-standard residue; d: D form. The star is where a group is joined. Emetine(N2') = CC[C@H]1CN2CCc3cc(OC)c(OC)cc3[C@@H]2C[C@@H]1C[C@@H]1c2cc(OC)c(OC)cc2CCN1*; PABC = O=C(OCc1ccc(N[*:1])cc1)[*:2]

Experiments:
Mus musculus [1] = test: Toxicity in Balb/C mouse at 32 mg/kg, iv; type: organism-based; settings: in vivo
Mus musculus [2] = test: Toxicity in Balb/C mouse assessed as mortality at >100 mg/kg, iv; type: organism-based; settings: in vivo
In short: (§1)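 Male Balb/c mice, eight weeks old, about 25 g. Single IV bolus of 200 μL, doses ranging from 8 to 100 mg/kg, in 1% DMSO/saline or 10% cremophor/saline; vehicle-only controls. Each dose tested in triplicate. Mice watched for convulsions, death and behaviour after injection to set the maximum tolerated dose.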

[3] = Toxicity in iv dosed Balb/C mouse; type: organism-based; settings: in vivo; in short: as §1
Mus musculus [4] = test: Toxicity in Balb/C mouse assessed as change in behavior at >100 mg/kg, iv; type: organism-based; settings: in vivo; in short: as §1
Mus musculus [5] = test: Toxicity in Balb/C mouse at >100 mg/kg, iv; type: organism-based; settings: in vivo; in short: as §1
LNCaP [6] = test: Potency index, ratio of emetine IC50 to compound IC50 for human LNCAP cells expressing PSA; type: functional
Mus musculus [7] = test: Toxicity in Balb/C mouse assessed as convulsions at >25 mg/kg, iv; type: organism-based; settings: in vivo; in short: as §1
PC-3 [8] = test: Antiproliferative activity against human PC3 cells at 50 to 10000 nM after 3 days by MTT assay; type: functional, cell-based
In short: (§2)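 LNCaP seeded at 5 × 10^3 cells/well; PC3, CWR22Rv1 and MDA-MB-231 at 2.5 × 10^3. The first three were grown in RPMI and MDA-MB-231 in DMEM, each with 10% FBS. After 24 h attachment, cells got final 10, 50, 100, 1000 or 10,000 nM (0.1% DMSO) in eight replicates. Viable cells by MTT on day 0, 3 and 5, A570 corrected at 650 nm. Experiments run at least twice.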

[9] = target: T1, Prostate-specific antigen (Homo sapiens, UniProt P07288); test: Prodrug activation assessed as human PSA-mediated 4-((S)-1-(L-Alanyl)pyrrolidine-2-carboxamido)benzyl (R)-1-(((2R,3R,11bS)-3-ethyl-9,10-dimethoxy-1,3,4,6,7,11b-hexahydro-2Hpyrido[2,1-a]isoquinolin-2-yl)methyl)-6,7-dimethoxy-3,4-dihydroisoquinoline-2(1H)-carboxylate formation measured over 24 hrs by LC-MS analysis
T1 sequence (P07288 whole entry): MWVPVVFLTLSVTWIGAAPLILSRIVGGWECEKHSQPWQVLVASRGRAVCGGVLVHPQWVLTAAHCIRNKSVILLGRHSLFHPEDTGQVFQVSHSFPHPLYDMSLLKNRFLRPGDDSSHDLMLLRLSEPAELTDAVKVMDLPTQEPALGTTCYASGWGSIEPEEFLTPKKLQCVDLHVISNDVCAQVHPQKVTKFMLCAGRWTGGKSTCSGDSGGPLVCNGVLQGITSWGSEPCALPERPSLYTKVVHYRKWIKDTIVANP
In short: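 10 mM DMSO stock diluted to 200 μM final in PSA buffer (50 mM Tris·HCl, 100 mM NaCl, pH 7.4) with purified PSA at 20 μg/mL final and 2% DMSO. Shaken at 37 °C. Aliquots taken at time points, quenched with cold acetonitrile, held on ice, centrifuged, then analysed by reversed-phase C18 HPLC (215/285 nm) and mass spectrometry.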

MDA-MB-231 = test: Antiproliferative activity against human MDA-MB-231 cells at 50 to 10000 nM after 3 days by MTT assay; type: functional, cell-based; in short: as §2
Mus musculus [10] = test: Toxicity in Balb/C mouse assessed as convulsion at 16 mg/kg, iv up to 1 min; type: organism-based; settings: in vivo; in short: as §1
Mus musculus [11] = test: Toxicity in Balb/C mouse assessed as death at 16 mg/kg, iv up to 1 min; type: organism-based; settings: in vivo; in short: as §1
Mus musculus [12] = test: Toxicity in Balb/C mouse assessed as death at 33 mg/kg, iv measured at 1 min post dose; type: organism-based; settings: in vivo; in short: as §1
Mus musculus [13] = test: Toxicity in Balb/C mouse assessed as convulsion at 33 mg/kg, iv measured at 1 min post dose; type: organism-based; settings: in vivo; in short: as §1
CWR22R = test: Antiproliferative activity against human CWR22Rv1 cells expressing PSA after 3 days by MTT assay; type: functional, cell-based; settings: 22Rv1, 72 h; in short: as §2
Mus musculus [14] = test: Toxicity in Balb/C mouse assessed death at >32 mg/kg, iv; type: organism-based; settings: in vivo
Mus musculus [15] = test: Toxicity in Balb/C mouse assessed as convulsion at >25 mg/kg, iv up to 1 min; type: organism-based; settings: in vivo; in short: as §1
Mus musculus [16] = test: Toxicity in Balb/C mouse assessed as death at >25 mg/kg, iv up to 1 min; type: organism-based; settings: in vivo; in short: as §1
[17] = Stability in PBS buffer assessed as parent compound remaining at […] after 72 hrs by HPLC-MS analysis; type: physicochemical; settings: read-out: Stability
Mus musculus [18] = test: Toxicity in Balb/C mouse at >50 mg/kg, iv; type: organism-based; settings: in vivo; in short: as §1
LNCaP [19] = test: Antiproliferative activity against human LNCAP cells expressing PSA after 3 days by MTT assay; type: functional, cell-based; settings: 72 h; in short: as §2
PC-3 [20] = test: Antiproliferative activity against human PC3 cells after 3 days by MTT assay; type: functional, cell-based; settings: PC-3, 72 h; in short: as §2
[21] = Stability in conditioned media assessed as parent compound remaining at […] after 72 hrs by HPLC-MS analysis; type: physicochemical; settings: read-out: Stability
[22] = Stability assessed as parent compound remaining at […] in presence of 10% FBS after 72 hrs by HPLC-MS analysis; type: physicochemical; settings: cattle, read-out: Stability
[23] = target: T2, Prostate-specific antigen (PSA) (Homo sapiens, UniProt P07288); test: Stability in PBS buffer assessed as human PSA mediated compound metabolism by measuring parent compound remaining at […] after 72 hrs by HPLC-MS analysis; type: ADME; settings: read-out: Stability
T2 sequence (P07288 whole entry): T1 sequence (P07288 whole entry)

PC-3 [24] = test: Antiproliferative activity against human PC3 cells at 10000 nM after 3 days by MTT assay; type: functional, cell-based; in short: as §2
LNCaP [25] = test: Antiproliferative activity against human LNCAP cells expressing PSA at 10000 nM after 3 days by MTT assay; type: functional, cell-based; in short: as §2

SMILES: CC[C@H]1CN2CCc3cc(OC)c(OC)cc3[C@@H]2C[C@@H]1C[C@@H]1c2cc(OC)c(OC)cc2CCN1C(=O)/C(C)=C(/C)C(=O)O
- Activity (Mus musculus [1]): Toxic

SMILES: CC[C@H]1CN2CCc3cc(OC)c(OC)cc3[C@@H]2C[C@@H]1C[C@@H]1c2cc(OC)c(OC)cc2CCN1C(=O)CCC(=O)O
- Activity (Mus musculus [2]): Non-Toxic
- MTD [3]: > 100 mg/kg
- Activity (Mus musculus [4]): Non-Toxic

SMILES: CC[C@H]1CN2CCc3cc(OC)c(OC)cc3[C@@H]2C[C@@H]1C[C@@H]1c2cc(OC)c(OC)cc2CCN1C(=S)[S-].[Na+]
- Activity (Mus musculus [2]): Non-Toxic
- MTD [3]: > 100 mg/kg
- Activity (Mus musculus [4]): Non-Toxic

SMILES: CC[C@H]1CN2CCc3cc(OC)c(OC)cc3[C@@H]2C[C@@H]1C[C@@H]1c2cc(OC)c(OC)cc2CCN1C(=S)Nc1ccccc1
- Activity (Mus musculus [2]): Non-Toxic
- Activity (Mus musculus [5]): Non-Toxic
- MTD [3]: > 100 mg/kg
- Activity (Mus musculus [4]): Non-Toxic

SMILES: CC[C@H]1CN2CCc3cc(OC)c(OC)cc3[C@@H]2C[C@@H]1C[C@@H]1c2cc(OC)c(OC)cc2CCN1C(=O)OCc1ccc(NC(=O)[C@@H]2CCCN2C(=O)[C@H](C)NC(=O)[C@H](CCC(N)=O)NC(=O)[C@H](CC(C)C)NC(=O)[C@H](CCCCN)NC(=O)[C@H](CO)NC(=O)[C@H](CO)NC(=O)[C@H](Cc2cnc[nH]2)NC(C)=O)cc1 (Ac-HSSKLQAP[PABC]-{Emetine(N2')})
- Ratio IC50 (LNCaP [6]): 24
- Activity (Mus musculus [7]): Toxic
- Activity (PC-3 [8]): Active
- Drug metabolism [9]: Metabolite_Notdetected
- Activity (MDA-MB-231): Active

SMILES: CC[C@H]1CN2CCc3cc(OC)c(OC)cc3[C@@H]2C[C@@H]1C[C@@H]1c2cc(OC)c(OC)cc2CCN1C(=O)[C@@H]1CCCN1C(=O)[C@H](C)N
- Activity (Mus musculus [10]): Toxic
- Activity (Mus musculus [11]): Toxic

SMILES: CC[C@H]1CN2CCc3cc(OC)c(OC)cc3[C@@H]2C[C@@H]1C[C@@H]1c2cc(OC)c(OC)cc2CCN1C(=O)OCc1ccc(NC(=O)[C@@H]2CCCN2C(=O)[C@H](C)NC(=O)[C@@H]2CCCN2C(=O)[C@H](C)NC(C)=O)cc1 (Ac-APAP[PABC]-{Emetine(N2')})
- Activity (Mus musculus [12]): Toxic
- Activity (Mus musculus [13]): Toxic

SMILES: CC[C@H]1CN2CCc3cc(OC)c(OC)cc3[C@@H]2C[C@@H]1C[C@@H]1c2cc(OC)c(OC)cc2CCN1C(=O)OCc1ccc([N+](=O)[O-])cc1
- Activity (Mus musculus [2]): Non-Toxic
- Activity (Mus musculus [5]): Non-Toxic
- MTD [3]: > 64 mg/kg
- Activity (Mus musculus [4]): Non-Toxic

SMILES: CC[C@H]1CN2CCc3cc(OC)c(OC)cc3[C@@H]2C[C@@H]1C[C@@H]1c2cc(OC)c(OC)cc2CCN1C(=O)/C=C(/C)C(=O)O
- Activity (Mus musculus [2]): Non-Toxic
- MTD [3]: > 100 mg/kg
- Activity (Mus musculus [4]): Non-Toxic

SMILES: CC[C@H]1CN2CCc3cc(OC)c(OC)cc3[C@@H]2C[C@@H]1C[C@H]1NCCc2cc(OC)c(OC)cc21 [EMETINE]
- Activity (PC-3 [8]): Active
- Activity (Mus musculus [10]): Toxic
- IC50 (CWR22R): 30.8 nM
- Activity (MDA-MB-231): Active
- Activity (Mus musculus [11]): Toxic
- MTD [3]: 8 mg/kg

SMILES: CC[C@H]1CN2CCc3cc(OC)c(OC)cc3[C@@H]2C[C@@H]1C[C@@H]1c2cc(OC)c(OC)cc2CCN1C(=O)OCc1ccc(NC(=O)[C@@H]2CCCN2C(=O)[C@H](C)N)cc1
- Activity (Mus musculus [14]): Toxic
- MTD [3]: 32 mg/kg

SMILES: CC[C@H]1CN2CCc3cc(OC)c(OC)cc3[C@@H]2C[C@@H]1C[C@@H]1c2cc(OC)c(OC)cc2CCN1C(=O)OCc1ccc(NC(=O)[C@@H]2CCCN2C(=O)[C@H](C)NC(=O)[C@@H]2CCCN2C(=O)CNC(=O)[C@H](C)NC(=O)[C@@H]2CCCN2C(=O)CNC(=O)[C@H](CO)NC(=O)[C@H](C)NC(C)=O)cc1 (Ac-ASGPAGPAP[PABC]-{Emetine(N2')})
- Activity (Mus musculus [15]): Toxic
- Activity (Mus musculus [16]): Toxic
- MTD [3]: 25 mg/kg

SMILES: CC[C@H]1CN2CCc3cc(OC)c(OC)cc3[C@@H]2C[C@@H]1C[C@@H]1c2cc(OC)c(OC)cc2CCN1C(=O)OCc1ccc(NC(=O)[C@H](CC(C)C)NC(=O)[C@@H](N)CO)cc1
- remaining at 72 h [17]: 100%
- Activity (Mus musculus [18]): Toxic
- IC50 (LNCaP [19]): 100 nM
- IC50 (PC-3 [20]): 100 nM
- remaining at 72 h [21]: 100%
- remaining at 72 h [22]: 100%
- remaining at 72 h [23]: 100%
- MTD [3]: 50 mg/kg

SMILES: CC[C@@H]1C[C@@H](C[C@@H]2c3cc(OC)c(OC)cc3CCN2C(=O)OCc2ccc(NC(=O)[C@H](CC(C)C)NC(=O)[C@H](CO)NC(C)=O)cc2)[C@H]2c3cc(OC)c(OC)cc3CCN2C1
- Activity (PC-3 [24]): Active
- Activity (LNCaP [25]): Active

SMILES: CC[C@H]1CN2CCc3cc(OC)c(OC)cc3[C@@H]2C[C@@H]1C[C@@H]1c2cc(OC)c(OC)cc2CCN1C(=O)/C=C(/CC(=O)O)C(=O)O
- Activity (Mus musculus [2]): Non-Toxic
- MTD [3]: > 100 mg/kg
- Activity (Mus musculus [4]): Non-Toxic
